Rows were chosen to be rich in hits. Some 4.7% of all compounds tested hit in one or more screens of this group.
AHR act – AHR activators, primary screen, cell-based, luminescence, luciferase reporter, human; AID 2796, 2010; actives 2.5% (n = 320,000); AHR-responsive luciferase reporter cells; activation, % at 5 µM; in the data active means activation above about 47%
MC4R antag cAMP – MC4R antagonists of cAMP signaling, primary screen, cell-based, TR-FRET, antagonist arm of biased-ligand search. MC4R-expressing cells, MTII-stimulated cAMP, LANCE TR-FRET. inhibition, % at 6.5 µM. actives 0.48% (n = 360,000). AID 540295, 2011;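 active means inhibition above its plate's cutoff, the mean of tested wells on that plate plus 3 SD, cut at about 29% in these data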
Target sequence (P32245 whole entry, looked up): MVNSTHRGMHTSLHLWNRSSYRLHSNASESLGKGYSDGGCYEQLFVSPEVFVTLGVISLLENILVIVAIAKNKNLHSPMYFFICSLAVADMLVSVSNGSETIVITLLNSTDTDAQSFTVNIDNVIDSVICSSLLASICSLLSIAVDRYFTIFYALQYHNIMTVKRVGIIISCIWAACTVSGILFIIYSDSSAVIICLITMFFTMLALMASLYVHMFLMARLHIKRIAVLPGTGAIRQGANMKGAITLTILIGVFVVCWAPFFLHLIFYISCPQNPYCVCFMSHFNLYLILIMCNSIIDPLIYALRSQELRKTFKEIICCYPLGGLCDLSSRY
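Assay system: U2OS-MC4R stable cell line; Also added: Melanotan II; Technique: Eu-cAMP/anti-cAMP TR-FRET, emission 671 nm; Times: 30-min compound, 1-h challenge, 1-h detection, room temperature.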
m5-HT2A agonist – mouse Htr2a agonists via beta-arrestin recruitment, primary screen, cell-based, luminescence. 5-hydroxytryptamine receptor 2A (Mus musculus), P35363. CHO-K1 mHTR2A beta-arrestin complementation; percent of 30 µM serotonin response. activation, % at 7.6 µM. actives 0.66% (n = 360,000). AID 624169, 2012;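 active means activation above a run cutoff, the mean activation of all tested compounds plus 3 SD, cut at about 14% in these data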
MC4R ag barr – MC4R agonists recruiting beta-arrestin, primary screen, cell-based, luminescence, agonist arm of biased-ligand search; Melanocortin receptor 4 (Homo sapiens), P32245; U2OS MC4R beta-arrestin complementation; percent of melanotan II response, DMSO zero; activation, % at 8.9 µM; actives 0.98% (n = 360,000); AID 540308, 2011;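 active means activation above a per-plate cutoff, the mean activation of sample wells on that plate plus 3 SD, cut at about 8% in these data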
FXN GAA850 act – FXN promoter activators, primary screen, cell-based, luciferase luminescence, HEK293 lucGAA850; activation, % at 6 µM; AID 540364, 2011; HEK293 lucGAA850 FXN promoter luciferase reporter, 24 h; percent of 10 µM SAHA response; actives 0.56% (n = 360,000);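 active means activation above the average of all compounds screened plus 3 SD, cutoff fixed separately per campaign, cut at about 7.5% in these data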
A number is an active result; - = inactive; . = not tested or not shown.

SMILES	AHR act	MC4R antag cAMP	m5-HT2A agonist	MC4R ag barr	FXN GAA850 act
CCOC(=O)NC1(C(F)(F)F)NC(=O)N(c2ccc(F)cc2)C1=O (centres undefined)	-	-	-	-	-
CCOc1ccc(-c2c(C(=O)N/N=C/C3CC=CCC3)nnn2-c2nonc2N)cc1 (centres undefined)	-	-	-	-	-
COc1ccc(C(C)NCCC(c2ccc(OC(C)C)cc2)c2ccccc2OC)cc1 (centres undefined)	.	-	-	20	-
Cc1c(N(C)C)nc2ccccc2c1N	-	-	-	-	-
CC(/C=C/c1ccc2c(c1)OCO2)=N/NC(=O)CNc1ccc(C)cc1	97	-	-	-	-
COc1ccc(NC(=O)c2cc(-c3ccco3)nc3ccccc23)cn1	71	-	-	-	-
CC(=O)Nc1ccc(C(=O)Nc2cccc(S(=O)(=O)N(C)c3ccccc3)c2)cc1	-	-	-	-	-
O=c1c2ccccc2ncn1Cc1ccc(Cl)cc1	-	-	-	-	-
O=C1C=CC(=O)N1Cc1ccccc1	-	-	18	-	-
CCOC(=O)/C(C#N)=C/c1c(N2CCN(c3cccc(Cl)c3)CC2)nc2c(C)cccn2c1=O	.	-	-	-	-
COc1c(C(CC(C)C)OC(C)=O)ccc2c1C(=O)OCc1cc(C)cc(O)c1O2 (centres undefined)	-	-	-	8.6	-
COc1ccc(C(=O)NC(=S)NCc2cccnc2)cc1Br	51	-	-	-	-
Cc1ccccc1-c1cccc([C@@H]2C[C@H]3C(CN2)CON3C)c1 (some centres undefined)	.	-	-	-	-
O=C(NC1CC1)C1CCN(S(=O)(=O)c2ccc(Cl)c([N+](=O)[O-])c2)CC1	-	-	-	-	-
Cc1cc(NC(=O)c2c([N+](=O)[O-])c(C)nn2C)no1	70	-	-	-	-
Cc1ccc(NC(=O)CSc2ncc3ccccn23)cc1C	-	-	-	-	-
Cc1ccc(S(=O)(=O)Nc2cc(C(C(=O)OC(C)C)C(=O)C(F)(F)F)c(O)c3ccccc23)c(C)c1 (centres undefined)	48	-	-	-	-
COc1cc(NC(=O)c2c(Cl)cnn2C)c(OC)cc1Cl	-	-	-	-	-
COC1=CC(=O)OC(c2ccccc2C(F)(F)F)C1 (centres undefined)	.	.	-	.	.
O=C(c1ccoc1)N1CCN(c2cc(-c3ccccc3)nc3cc(-c4ccc(Br)cc4)nn23)CC1	.	-	-	-	-
CCOc1cc(C(=O)Nc2cc(C)on2)cc(OCC)c1OCC	63.7	-	-	-	-
CCC(C)c1ccccc1NC(=O)CN(C)CCOc1ccc(Cl)cc1 (centres undefined)	-	-	-	8.6	-
CCOc1ncccc1C(=O)Nc1ccc(Cl)c(S(=O)(=O)N2CCCC2)c1	-	-	-	-	-
CCN(/C=N/c1sc2c(c1C#N)CCCCC2)CC	56.6	-	-	-	-
Nc1[nH]c(C(=O)c2ccccc2)c(-c2ccncc2)c1C(=O)NC1CC1	.	.	-	.	.
SMILES	AHR act	MC4R antag cAMP	m5-HT2A agonist	MC4R ag barr	FXN GAA850 act
Cc1ccc2nc(-c3ccco3)c(CC(C)(C)C)n2c1	.	.	-	.	.
CC(=O)Nc1nnc(-c2ccc3c(c2)CCCC3)o1	58.7	-	-	-	-
CC1(C)O[C@@H]1COc1c2ccoc2cc2oc(=O)ccc12	70	-	-	-	-
CCOC(=O)C1CCN(Cc2cnc(Oc3ccc(OC)cc3)s2)CC1	-	-	22.4	-	-
COc1ccccc1NC(=O)c1cccnc1	67.8	-	-	-	-
O=C(NC(=S)Nc1cc([N+](=O)[O-])ccc1Cl)c1ccccc1	70.6	-	-	-	-
Cc1nc2c(=O)n(C)c(=O)n(C)c2nc1Cl	-	-	-	-	-
CSc1nncn1/N=C/c1ccc2c(c1)OCO2	50.9	-	-	-	-
O=C1Cc2ccccc2C(c2ccc(Br)cc2)N1 (centres undefined)	-	-	-	-	-
COc1ccccc1NC(=O)c1cc(N)cc(C(=O)Nc2ccccc2OC)c1	-	-	-	-	-
COC(=O)c1ccccc1NC(=O)Nc1cccs1	-	-	-	-	-
CN1CC(C(=O)O)Cc2c1ccc1ccccc21 (centres undefined)	53.5	-	-	-	-
Cc1ccc(O)c(NC(=S)NC(=O)c2ccccc2Cl)c1	60	-	-	-	-
CCOc1ncccc1C(=O)Nc1ccc2nc(C)sc2c1	-	-	-	-	-
Cc1cc(Br)ccc1NC(=O)CNC(=O)CN(C)C1CCS(=O)(=O)C1 (centres undefined)	.	-	-	-	-
Cc1cc(C(=O)N/N=C/c2c3ccccc3cc3ccccc23)n[nH]1	98	-	-	-	-
Cc1cccc(C)c1NC(=O)CSc1nc(-c2ccco2)cc(C(F)(F)F)n1	-	-	-	-	-
O=C1NC[C@@H](CCCCN2C[C@H](Cc3ccc(O)cc3)N(CCc3ccccc3)C(=O)C2=O)N(CCc2ccc(O)cc2)C1=O	.	.	-	.	.
COc1ccc(NC(=S)Nc2ccc(N)c([N+](=O)[O-])c2)cc1	62	-	-	-	-
Cc1cccc(Cn2cc(SCC(=O)Nc3nccs3)c3ccccc32)c1	-	-	-	8.7	-
COc1cc(/C=C/C(=O)OCC(=O)N2c3ccccc3NC(=O)C2(C)C)cc(OC)c1OC	-	-	-	-	-
C=CCSc1nncn1/N=C/c1ccc(OC)cc1	58	-	-	-	-
CCn1c(CSc2nc3ccccc3[nH]2)nc2cc(C(=O)O)ccc21	59.9	-	-	-	-
COc1cc(NC(=O)c2ccco2)c(OC)cc1NC(=O)c1cc(OC)c(OC)c(OC)c1	-	-	-	-	-
CC1CCCCC1NC(=O)COC(=O)COc1ccccc1F (centres undefined)	-	-	-	-	-
SMILES	AHR act	MC4R antag cAMP	m5-HT2A agonist	MC4R ag barr	FXN GAA850 act
COc1ccc(CNC(=O)CCS(=O)(=O)c2ccc3nc(C)sc3c2)cc1	.	-	-	-	-
C(=N\Nc1nc2ccccc2[nH]1)/c1cccs1	74	-	-	-	-
CC(C)CC(=O)Nc1cccc(-c2nc3ccccc3[nH]2)c1	58	-	-	-	-
COc1ccccc1-c1cccc([C@@H]2C[C@H]3[C@@H](CN2)CON3C)c1	.	-	-	-	-
COc1cccc(-c2nn(C)c3sc(C(=O)N4CCOCC4)cc23)c1	58	-	-	-	-
COC(=O)Nc1ccc2c(c1)ncn2C1CCCCC1	66	-	-	-	-
COc1ccc(C(O)c2ncc(-c3cccc(C(F)(F)F)c3)[nH]2)cc1F (centres undefined)	.	-	-	-	-
c1cc(Nc2ncnc3sccc23)cc(-c2nnc3n2CCCCC3)c1	49	-	-	-	-
